Measured values of several laboratories.
Compare with care: the assays were run in different laboratories. Values after ≈ are worked out from the molar mass of the structure shown.
Effect on: microbial growth

Compound | organism | method | strain | time | setting | MIC
COc1ccc(-c2nc3ccc(C)cc3[nH]2)cc1OC | Staphylococcus aureus | broth dilution | ATCC43300 MRSA |  | drug-resistant strain | 256 µg/mL (≈ 954 µM)
CC1(C)CC[C@]2(C(=O)O)CC[C@]3(C)C(=CC[C@@H]4[C@@]5(C)CC[C@H](O)C(C)(C)[C@@H]5CC[C@]43C)[C@@H]2C1 | Staphylococcus aureus |  | ATCC29213 |  |  | 128 µg/mL (≈ 280 µM)
Cc1ccc2nc(-c3ccc4c(c3)OCO4)[nH]c2c1 | Staphylococcus aureus | broth dilution | ATCC43300 MRSA |  | drug-resistant strain | 512 µg/mL (≈ 2030 µM)
COC(=O)c1cc(-c2cccc(NC(=O)Nc3cccc(Cl)c3Cl)c2)on1 | Escherichia coli | broth dilution | ATCC25922 |  |  | > 64 µg/mL
Clc1ccc(-c2nc3ccccc3[nH]2)cc1Cl | Staphylococcus aureus | broth dilution | ATCC43300 MRSA |  | drug-resistant strain | 64 µg/mL (≈ 243 µM)
c1ccc(CCOC2CCCc3c2[nH]c2ccccc32)cc1 (centres unmarked) | Micrococcus luteus | broth dilution | DSM1790 |  |  | 128 µg/mL (≈ 439 µM)
COC(=O)c1cc(-c2cccc(NC(=S)NC3CCCCC3)c2)on1 | Escherichia coli | broth dilution | ATCC25922 |  |  | > 64 µg/mL
CN[C@H](CC(C)C)C(=O)N[C@H]1C(=O)N[C@@H](CC(N)=O)C(=O)N[C@H]2C(=O)N[C@H]3C(=O)N[C@H](C(=O)N[C@H](C(=O)O)c4cc(O)cc(O)c4-c4cc3ccc4O)[C@H](O)c3ccc(c(Cl)c3)Oc3cc2cc(c3O[C@@H]2O[C@H](CO)[C@@H](O)[C@H](O)[C@H]2O[C@H]2C[C@](C)(N)[C@H](O)[C@H](C)O2)Oc2ccc(cc2Cl)[C@H]1O | Lactobacillus acidophilus | agar dilution |  | 48 h |  | 2 µg/mL (≈ 1.38 µM)
Cc1ccc2[nH]c3c(c2c1)CCCC3NCCc1ccc(O)cc1 (centres unmarked) | Micrococcus luteus | broth dilution | DSM1790 |  |  | 8 µg/mL (≈ 25 µM)
CC(C)[C@H](N)C(=O)OCCCCCn1cnc2nc(NCc3ccc(Cl)c(Cl)c3)[nH]c(=O)c21 | Lactobacillus acidophilus | agar dilution |  | 48 h |  | 8 µg/mL (≈ 16.1 µM)
COC(=O)c1cc(-c2cccc(NC(=O)Nc3cccc(Br)c3)c2)on1 | Escherichia coli | broth dilution | ATCC25922 |  |  | > 64 µg/mL
